In publication PMC5788303 (Journal of medicinal chemistry, 2017):

Key:
[1] = In situ mouse brain perfusion; type: in vivo
Method in brief: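 Adult male mice, 25 ± 5 g, anaesthetised with i.p. ketamine 120 mg/kg plus xylazine. Right external carotid ligated; right common carotid cannulated with a 100 IU/mL heparin-filled catheter. Perfused with 100 μM test compound at 37 °C and 2.5 mL/min for 60 s, then washed 2 s with 4 °C drug-free buffer. Brain level measured (detection limit 5 pmol/g).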

native KA receptors = test: Radioligand binding at native KA receptors; conditions: [3H]KA, rat synaptosomes
Method in brief: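 Native kainate receptors in rat brain synaptosomes were labelled with [3H]KA, and displacement by the test compound was measured. IC50 and Ki values were derived from the binding data.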

native AMPA receptors = test: Radioligand binding at native AMPA receptors; conditions: read-out: AMPA IC50; [3H]AMPA, rat synaptosomes
Method in brief: (§1)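 Native receptors in rat brain synaptosomes: AMPA labelled with [3H]AMPA, KA with [3H]KA, NMDA with [3H]CGP-39653. Recombinant homomeric rat GluK1-3 labelled with [3H]KA. IC50 and Ki values derived from displacement data.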

iGluRs = test: Binding affinity at iGluRs; parameters: species or system rat; conditions: native iGluRs and homomeric GluK1-3
Method in brief: as §1

GluN1/GluN2A = GluN1/GluN2A (Rattus norvegicus, UniProt Q00959); test: Two-electrode voltage-clamp electrophysiology, Xenopus oocytes, GluN1/GluN2A; type: biochemical; conditions: 100 μM glycine and 10 μM Glu
Method in brief: (§2)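 Rat GluN1 and GluN2A-D cRNAs injected 1:2 into Xenopus oocytes, held at 18 °C in Barth's solution. Recorded at room temperature 2–6 days later in 90 mM NaCl, 1 mM KCl, 10 mM HEPES, 0.5 mM BaCl2, 0.01 mM EDTA (pH 7.4), −40 mV. Currents evoked by 100 μM glycine plus Glu: 10 μM (2A), 3 μM (2B, 2C), 1 μM (2D). Per-oocyte Hill fits, mean ± SEM.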

GluN1/GluN2D = GluN1/GluN2D (Rattus norvegicus, UniProt Q62645); test: Two-electrode voltage-clamp electrophysiology, Xenopus oocytes, GluN1/GluN2D; type: biochemical; conditions: 100 μM glycine and 1 μM Glu
Method in brief: as §2

Abcc4 (Mrp4) = test: Transporter protein expression by SRM/MRM LC-MS/MS, Abcc4; type: cell-based, mouse; conditions: 10 μM, 48 h, HCC cell crude membrane fraction
Abcg2 (Bcrp) = test: Transporter protein expression by SRM/MRM LC-MS/MS, Abcg2; type: cell-based, mouse; conditions: 10 μM, 48 h, HCC cell crude membrane fraction
GluN1/GluN2C = GluN1/GluN2C (Rattus norvegicus, UniProt Q00961); test: Two-electrode voltage-clamp electrophysiology, Xenopus oocytes, GluN1/GluN2C; type: biochemical; conditions: 100 μM glycine and 3 μM Glu
Method in brief: as §2

[2] = system: NMDA receptors in murine HCC cells; test: Calcium imaging of NMDA-induced Ca2+ transients in murine HCC cells; type: cell-based, mouse; conditions: 150 μM NMDA
[3] = In vivo pharmacokinetics in mice, 10 mg/kg i.p.; parameters: species or system mouse
Abcc2 (Mrp2) = test: Transporter protein expression by SRM/MRM LC-MS/MS, Abcc2; type: cell-based, mouse; conditions: 10 μM, HCC cell crude membrane fraction
Abcb1 (Pgp) = test: Transporter protein expression by SRM/MRM LC-MS/MS, Abcb1; type: cell-based, mouse; conditions: 10 μM, 48 h, HCC cell crude membrane fraction
GluN1/GluN2B = GluN1/GluN2B (Rattus norvegicus, UniProt Q00960); test: Two-electrode voltage-clamp electrophysiology, Xenopus oocytes, GluN1/GluN2B; type: biochemical; conditions: 100 μM glycine and 3 μM Glu
Method in brief: as §2

Slc7a5 (Lat1) = test: Transporter protein expression by SRM/MRM LC-MS/MS, Slc7a5; type: cell-based, mouse; conditions: 10 μM, 48 h, HCC cell crude membrane fraction
Slc2a1 (Glut1) = test: Transporter protein expression by SRM/MRM LC-MS/MS, Slc2a1; type: cell-based, mouse; conditions: 10 μM, 48 h, HCC cell crude membrane fraction
native NMDA receptors = test: Radioligand binding at native NMDA receptors; parameters: species or system rat; conditions: compared with 1l / 1n
mouse HCC cells = test: Anti-proliferative activity in vitro; type: cell-based; conditions: 72 h
Method in brief: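 Mouse Nras-driven p53−/− HCC cells in DMEM with 2 mM L-glutamine, 10% heat-inactivated FBS and penicillin/streptomycin. Cells seeded at 2×10^4/well on collagen-coated plates and used one day later. Test compound given at 0.1–200 μM, or at 1, 2.5, 5 and 10 μM with or without a 100 μM second test compound, for 72 h with daily medium change. Viability read by resazurin fluorescence (ex 560/em 590 nm). IC50 by nonlinear regression, mean ± SEM.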

GluN1/GluN2B, sequence (Q00960 27-1482, other chains not shown): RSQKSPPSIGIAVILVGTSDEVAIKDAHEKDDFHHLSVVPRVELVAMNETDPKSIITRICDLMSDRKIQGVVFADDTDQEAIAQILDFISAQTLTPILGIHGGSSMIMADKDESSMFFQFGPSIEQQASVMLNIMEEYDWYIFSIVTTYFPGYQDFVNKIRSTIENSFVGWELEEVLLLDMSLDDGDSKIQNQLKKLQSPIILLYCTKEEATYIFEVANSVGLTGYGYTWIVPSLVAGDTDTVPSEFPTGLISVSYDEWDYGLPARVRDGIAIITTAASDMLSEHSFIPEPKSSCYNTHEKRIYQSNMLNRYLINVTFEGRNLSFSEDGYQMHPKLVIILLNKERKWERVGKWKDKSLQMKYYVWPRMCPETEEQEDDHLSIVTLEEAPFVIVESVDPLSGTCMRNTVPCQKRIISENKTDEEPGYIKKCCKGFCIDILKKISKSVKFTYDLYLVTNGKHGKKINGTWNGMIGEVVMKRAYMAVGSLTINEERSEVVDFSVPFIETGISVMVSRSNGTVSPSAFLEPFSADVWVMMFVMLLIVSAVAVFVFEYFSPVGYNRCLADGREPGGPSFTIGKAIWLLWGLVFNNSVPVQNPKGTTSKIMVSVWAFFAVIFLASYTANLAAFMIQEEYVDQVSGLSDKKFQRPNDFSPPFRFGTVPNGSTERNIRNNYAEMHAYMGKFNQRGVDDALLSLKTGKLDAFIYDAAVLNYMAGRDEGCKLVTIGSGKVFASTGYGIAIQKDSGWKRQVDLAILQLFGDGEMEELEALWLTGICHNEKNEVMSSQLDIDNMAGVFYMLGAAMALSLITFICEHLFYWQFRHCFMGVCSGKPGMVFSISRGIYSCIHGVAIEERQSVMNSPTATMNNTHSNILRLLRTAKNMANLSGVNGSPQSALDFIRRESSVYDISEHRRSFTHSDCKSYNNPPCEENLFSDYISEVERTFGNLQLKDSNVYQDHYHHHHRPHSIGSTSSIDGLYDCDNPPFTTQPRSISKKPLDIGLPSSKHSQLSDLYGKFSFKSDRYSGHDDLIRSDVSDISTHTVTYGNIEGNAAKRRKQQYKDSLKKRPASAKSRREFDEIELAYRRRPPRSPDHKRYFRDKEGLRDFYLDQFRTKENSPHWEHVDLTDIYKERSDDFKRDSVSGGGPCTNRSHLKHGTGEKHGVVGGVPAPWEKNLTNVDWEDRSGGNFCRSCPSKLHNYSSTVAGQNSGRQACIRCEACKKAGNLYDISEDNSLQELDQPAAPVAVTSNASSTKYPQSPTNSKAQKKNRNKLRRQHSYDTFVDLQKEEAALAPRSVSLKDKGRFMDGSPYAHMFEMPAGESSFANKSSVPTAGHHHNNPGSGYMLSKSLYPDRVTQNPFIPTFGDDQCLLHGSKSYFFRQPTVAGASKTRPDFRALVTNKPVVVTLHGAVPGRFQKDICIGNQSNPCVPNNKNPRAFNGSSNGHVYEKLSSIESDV
GluN1/GluN2C, sequence (Q00961 20-1237, other chains not shown): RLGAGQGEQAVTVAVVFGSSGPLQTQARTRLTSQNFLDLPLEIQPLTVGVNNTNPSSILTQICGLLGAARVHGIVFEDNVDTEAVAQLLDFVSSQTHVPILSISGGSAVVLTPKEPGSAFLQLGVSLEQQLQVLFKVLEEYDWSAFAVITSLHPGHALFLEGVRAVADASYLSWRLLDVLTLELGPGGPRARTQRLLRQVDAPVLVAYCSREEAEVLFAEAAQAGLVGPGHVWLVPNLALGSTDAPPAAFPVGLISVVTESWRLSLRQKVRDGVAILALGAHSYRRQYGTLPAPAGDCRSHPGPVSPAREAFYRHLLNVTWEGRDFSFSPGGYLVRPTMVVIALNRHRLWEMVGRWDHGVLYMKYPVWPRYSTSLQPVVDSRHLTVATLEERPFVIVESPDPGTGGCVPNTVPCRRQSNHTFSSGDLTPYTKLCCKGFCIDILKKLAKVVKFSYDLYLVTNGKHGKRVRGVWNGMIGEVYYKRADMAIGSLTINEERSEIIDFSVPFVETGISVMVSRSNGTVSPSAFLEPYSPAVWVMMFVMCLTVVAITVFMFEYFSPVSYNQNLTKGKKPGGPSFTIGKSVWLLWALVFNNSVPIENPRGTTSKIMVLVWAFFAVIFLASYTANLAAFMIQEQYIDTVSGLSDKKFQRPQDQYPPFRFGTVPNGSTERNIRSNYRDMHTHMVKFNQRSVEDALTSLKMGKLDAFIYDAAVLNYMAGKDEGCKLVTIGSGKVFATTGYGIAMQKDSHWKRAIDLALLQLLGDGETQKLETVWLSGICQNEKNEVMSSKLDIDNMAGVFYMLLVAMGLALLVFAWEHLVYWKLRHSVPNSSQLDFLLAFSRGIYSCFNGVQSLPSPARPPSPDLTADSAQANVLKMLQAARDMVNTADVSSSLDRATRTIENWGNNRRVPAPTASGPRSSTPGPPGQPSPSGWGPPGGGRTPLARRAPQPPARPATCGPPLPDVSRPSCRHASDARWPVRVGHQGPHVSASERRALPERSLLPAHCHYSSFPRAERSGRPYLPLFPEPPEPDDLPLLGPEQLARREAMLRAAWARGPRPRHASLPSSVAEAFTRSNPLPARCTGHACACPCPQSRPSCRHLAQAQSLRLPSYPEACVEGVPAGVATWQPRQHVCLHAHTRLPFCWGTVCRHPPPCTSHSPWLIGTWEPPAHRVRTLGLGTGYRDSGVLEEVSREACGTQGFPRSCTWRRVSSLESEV
GluN1/GluN2A, sequence (Q00959 23-1464, other chains not shown): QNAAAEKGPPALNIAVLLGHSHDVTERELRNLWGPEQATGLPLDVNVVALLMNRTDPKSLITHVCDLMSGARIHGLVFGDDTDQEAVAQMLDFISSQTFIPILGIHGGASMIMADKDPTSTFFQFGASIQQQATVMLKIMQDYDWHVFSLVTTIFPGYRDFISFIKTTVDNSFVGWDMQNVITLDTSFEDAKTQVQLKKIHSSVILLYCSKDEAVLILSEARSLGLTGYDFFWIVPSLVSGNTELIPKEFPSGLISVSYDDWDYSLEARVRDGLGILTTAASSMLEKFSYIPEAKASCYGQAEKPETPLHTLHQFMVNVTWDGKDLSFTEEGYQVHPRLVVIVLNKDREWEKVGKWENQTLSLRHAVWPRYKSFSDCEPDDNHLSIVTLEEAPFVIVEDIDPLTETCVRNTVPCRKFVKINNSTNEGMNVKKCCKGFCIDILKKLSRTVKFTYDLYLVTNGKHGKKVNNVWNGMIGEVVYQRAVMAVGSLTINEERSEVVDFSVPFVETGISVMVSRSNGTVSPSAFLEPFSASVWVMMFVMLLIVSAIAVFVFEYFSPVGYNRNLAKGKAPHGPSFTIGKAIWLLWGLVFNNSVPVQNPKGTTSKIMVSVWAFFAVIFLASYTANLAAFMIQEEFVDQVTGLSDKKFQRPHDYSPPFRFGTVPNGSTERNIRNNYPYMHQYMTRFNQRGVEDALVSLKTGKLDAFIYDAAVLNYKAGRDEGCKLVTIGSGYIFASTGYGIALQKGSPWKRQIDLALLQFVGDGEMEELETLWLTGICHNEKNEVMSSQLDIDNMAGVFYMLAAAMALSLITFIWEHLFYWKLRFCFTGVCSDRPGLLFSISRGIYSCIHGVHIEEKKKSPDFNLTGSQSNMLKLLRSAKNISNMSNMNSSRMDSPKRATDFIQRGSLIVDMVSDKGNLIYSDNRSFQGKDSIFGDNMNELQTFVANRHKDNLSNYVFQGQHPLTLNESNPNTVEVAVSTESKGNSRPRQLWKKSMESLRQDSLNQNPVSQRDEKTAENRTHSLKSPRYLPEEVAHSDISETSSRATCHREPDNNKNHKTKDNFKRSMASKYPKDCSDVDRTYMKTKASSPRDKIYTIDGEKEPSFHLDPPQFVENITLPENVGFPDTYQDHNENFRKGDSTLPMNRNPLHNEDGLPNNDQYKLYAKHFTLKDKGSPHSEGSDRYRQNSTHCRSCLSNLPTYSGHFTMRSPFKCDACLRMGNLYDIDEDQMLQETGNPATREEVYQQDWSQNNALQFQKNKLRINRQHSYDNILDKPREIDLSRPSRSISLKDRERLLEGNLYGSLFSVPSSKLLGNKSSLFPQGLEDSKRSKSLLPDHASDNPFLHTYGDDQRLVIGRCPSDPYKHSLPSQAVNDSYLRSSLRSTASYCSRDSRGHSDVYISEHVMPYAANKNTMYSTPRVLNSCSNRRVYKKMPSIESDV

Structure (SMILES): O=C(O)c1cccc([C@H]2CCN[C@@H]2C(=O)O)c1 [1a, (2S,3R)-3-(3-Carboxyphenyl)pyrrolidine-2-Carboxylic Acid]
- BBB penetration ([1]; mouse in situ brain perfusion): does not penetrate the BBB

Structure (SMILES): Cl.O=C(O)[C@H]1NCC[C@@H]1c1cccc(Cl)c1 [1d, (2S,3R)-2-Carboxy-3-(3-chlorophenyl)pyrrolidin-1-ium chloride]
- KA IC50 (native KA receptors): >100 µM
- IC50 (native AMPA receptors): > 100 µM

Structure (SMILES): Cl.O=C(O)[C@H]1NCC[C@@H]1c1cccc(C(F)(F)F)c1 [1e, (2S,3R)-2-Carboxy-3-(3-(trifluoromethyl)phenyl)pyrrolidin-1-ium chloride]
- KA IC50 (native KA receptors): >100 µM
- IC50 (native AMPA receptors): > 100 µM

Structure (SMILES): Cl.Cl.Nc1cccc([C@H]2CCN[C@@H]2C(=O)O)c1 [1f, (2S,3R)-3-(3-Aminophenyl)pyrrolidine-2-carboxylic acid dihydrochloride]
- KA IC50 (native KA receptors): >100 µM
- IC50 (native AMPA receptors): > 100 µM

Structure (SMILES): Cl.N#Cc1cccc([C@H]2CCN[C@@H]2C(=O)O)c1 [1g, (2S,3R)-3-(3-Cyanophenyl)pyrrolidine-2-carboxylic acid hydrochloride]
- KA IC50 (native KA receptors): >100 µM
- IC50 (native AMPA receptors): > 100 µM

Structure (SMILES): Cl.NC(=O)c1cccc([C@H]2CCN[C@@H]2C(=O)O)c1 [1h, (2S,3R)-3-(3-Carbamoylphenyl)-2-carboxypyrrolidin-1-ium chloride]
- IC50 or Ki at the iGluRs (iGluRs): > 100 µM
- KA IC50 (native KA receptors): >100 µM
- IC50 (native AMPA receptors): > 100 µM

Structure (SMILES): Cl.O=C(O)[C@H]1NCC[C@@H]1c1cccc(B(O)O)c1 [1i, (2S,3R)-3-(3-Boronophenyl)pyrrolidine-2-carboxylic acid hydrochloride]
- IC50 or Ki at the iGluRs (iGluRs): > 100 µM
- KA IC50 (native KA receptors): >100 µM
- IC50 (native AMPA receptors): > 100 µM

Structure (SMILES): O=C(O)[C@H]1NCC[C@@H]1c1ccc(O)c(O)c1 [1j, (2S,3R)-3-(3,4-Dihydroxyphenyl)pyrrolidine-2-carboxylic acid]
- KA IC50 (native KA receptors): >100 µM
- IC50 (native AMPA receptors): > 100 µM

Structure (SMILES): O=C(O)c1cc([C@H]2CCN[C@@H]2C(=O)O)ccc1F [1k, (2S,3R)-2-Carboxy-3-(3-carboxy-4-fluorophenyl)pyrrolidin-1-ium chloride]
- IC50 (native AMPA receptors): > 100 µM

Structure (SMILES): Cl.O=C(O)c1cc([C@H]2CCN[C@@H]2C(=O)O)ccc1Cl [1l, (2S,3R)-3-(3-Carboxy-4-chlorophenyl)pyrrolidine-2-carboxylic acid hydrochloride]
- nH (Hillslope) (GluN1/GluN2A): 1.3
- brain concentration following perfusion ([1]; perfusion with 100 μM of the compound, detection limit of analytical method): < 5 pmol/g
- nH (Hillslope) (GluN1/GluN2D): 1.3
- Abcc4 (Mrp4) protein expression level (Abcc4 (Mrp4)): 0.27 ± 0.04 fmol/μg of total protein
- Abcg2 (Bcrp) protein expression level (Abcg2 (Bcrp)): 1.24± 0.13 fmol/μg of total protein
- nH (Hillslope) (GluN1/GluN2C): 1.0
- inhibition of NMDA-induced intracellular Ca2+ transients ([2]; compound at 25 and 41 μM): inhibit NMDA activation significantly
- KA IC50 (native KA receptors): >100 µM
- changes in the behavior of the mice after injection ([3]; 10 mg/kg i.p.): no observable changes in the behavior
- brain concentration ([3]; 30 min after 10 mg/kg i.p.): 0.3 nmol/g
- brain concentration ([3]; 60 min after 10 mg/kg i.p.): 0.1 nmol/g
- Abcc2 protein expression (Abcc2 (Mrp2)): below the lower limit of quantification
- Abcb1 (Pgp) protein expression level (Abcb1 (Pgp)): 0.39± 0.06 fmol/μg of total protein
- nH (Hillslope) (GluN1/GluN2B): 1.3
- IC50 (native AMPA receptors): > 100 µM
- Slc7a5 (Lat1) protein expression level (Slc7a5 (Lat1)): 5.72± 1.61 fmol/μg of total protein
- Slc2a1 (Glut1) protein expression level (Slc2a1 (Glut1)): 13.2± 0.53 fmol/μg of total protein

Structure (SMILES): Cc1ccc([C@H]2CCN[C@@H]2C(=O)O)cc1C(=O)O.Cl [1m, (2S,3R)-3-(3-Carboxy-4-methylphenyl)pyrrolidine-2-carboxylic acid hydrochloride]
- drop in binding affinity for native NMDA receptors (native NMDA receptors): 30 fold
- KA IC50 (native KA receptors): >100 µM
- IC50 (native AMPA receptors): > 100 µM

Structure (SMILES): Cl.O=C(O)c1cc([C@H]2CCN[C@@H]2C(=O)O)ccc1Br [1n, (2S,3R)-3-(3-Carboxy-4-bromophenyl)pyrrolidine-2-carboxylic acid hydrochloride]
- KA IC50 (native KA receptors): >100 µM
- IC50 (native AMPA receptors): > 100 µM

Structure (SMILES): N[C@H](CCCP(=O)(O)O)C(=O)O [D-AP5, reference compound]
- inhibition of NMDA-induced intracellular Ca2+ transients ([2]; compound at 20 μM): inhibit NMDA activation significantly

Structure (SMILES): CNC(=O)c1cc(Oc2ccc(NC(=O)Nc3ccc(Cl)c(C(F)(F)F)c3)cc2)ccn1 [sorafenib]
- IC50 (mouse HCC cells; read-out: IC50 on HCC cell viability): 7.4 ± 1.7 µM
- viability at 1 µM (mouse HCC cells; read-out: cell viability): 88 ± 3%
- viability at 2.5 µM (mouse HCC cells; read-out: cell viability): 82 ± 3%
- viability at 5 µM (mouse HCC cells; read-out: cell viability): 72 ± 1%
- viability at 10 µM (mouse HCC cells; read-out: cell viability): 31 ± 2%
